The IC50 is the concentration needed to halve the response being measured.

Series [1] is described as follows: Cytotoxicity against HEK293T cells at 10 uM after 48 hrs by cell proliferation assay. Format: toxicity, cell-based. Particulars: human, hek-293t. The essentials: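 HEK 293T cells seeded at 1×10^4 cells/well, treated next day with serially diluted compounds and cultured 48 h; viability read with a cell proliferation assay kit per manufacturer's instructions. Footnote reports testing at a final concentration of 10 μM.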

For series [2], the system named is Human immunodeficiency virus 1. In words: Ratio of IC50 for HIV-1 NL4-3 harboring RT-K103N/V108I double mutant infected in HEK293T cells co-expressing vesicular stomatitis virus glycoprotein to IC50 for wild-type HIV-1 NL4-3 infected in HEK293T cells co-expressing vesicular stomatitis virus glycoprotein. In kind it is functional, HEK-293T. The essentials: (§1)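 Fold change: mean IC50 against each RT-mutant VSV-G-pseudotyped virus divided by IC50 against wild-type pseudovirus. Both values come from the same HEK293T assay: 0.2 ng p24/mL inoculum, compound added 15 min before infection, luciferase read-out at 48 h.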

Series [3] relates to Human immunodeficiency virus 1. The experiment in a line: Ratio of IC50 for HIV-1 NL4-3 harboring RT-K103N/G190A double mutant infected in HEK293T cells co-expressing vesicular stomatitis virus glycoprotein to IC50 for wild-type HIV-1 NL4-3 infected in HEK293T cells co-expressing vesicular stomatitis virus glycoprotein. In kind it is functional, HEK-293T. The essentials: as §1

Series [4] deals with Human immunodeficiency virus 1. In words: Ratio of IC50 for HIV-1 NL4-3 harboring RT-K103N/P225H double mutant infected in HEK293T cells co-expressing vesicular stomatitis virus glycoprotein to IC50 for wild-type HIV-1 NL4-3 infected in HEK293T cells co-expressing vesicular stomatitis virus glycoprotein. Format: functional, HEK-293T. The essentials:
as §1

Series [5] concerns Human immunodeficiency virus 1. In words: Ratio of IC50 for HIV-1 NL4-3 harboring RT-Y188L mutant infected in HEK293T cells co-expressing vesicular stomatitis virus glycoprotein to IC50 for wild-type HIV-1 NL4-3 infected in HEK293T cells co-expressing vesicular stomatitis virus glycoprotein. Format: functional, HEK-293T. The essentials: as §1
The test system of series [6] is Human immunodeficiency virus 1. In words: Ratio of IC50 for HIV-1 NL4-3 harboring RT-L100I/K103N double mutant infected in HEK293T cells co-expressing vesicular stomatitis virus glycoprotein to IC50 for wild-type HIV-1 NL4-3 infected in HEK293T cells co-expressing vesicular stomatitis virus glycoprotein. In kind it is functional, HEK-293T. The essentials:
as §1

Series [7] relates to Human immunodeficiency virus 1. In words: Ratio of IC50 for HIV-1 NL4-3 harboring RT-Y181C mutant infected in HEK293T cells co-expressing vesicular stomatitis virus glycoprotein to IC50 for wild-type HIV-1 NL4-3 infected in HEK293T cells co-expressing vesicular stomatitis virus glycoprotein. In kind it is functional, HEK-293T. The essentials:
as §1

Series [8] has as its system Human immunodeficiency virus 1. In words: Ratio of IC50 for HIV-1 NL4-3 harboring RT-K103N mutant infected in HEK293T cells co-expressing vesicular stomatitis virus glycoprotein to IC50 for wild-type HIV-1 NL4-3 infected in HEK293T cells co-expressing vesicular stomatitis virus glycoprotein. Format: functional, HEK-293T.
Series [9] relates to Human immunodeficiency virus 1. In words: Antiviral activity against HIV-1 NL4-3 harboring RT-K103N/Y181C double mutant infected in HEK293T cells coexpressing vesicular stomatitis virus glycoprotein pretreated with cells for 15 mins followed by viral infection measured after 48 hrs by luciferase reporter gene assay. In kind it is functional, cell-based. Particulars: hek-293t. The gist of the method:
(§2)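 VSV-G-pseudotyped HIV-1 (wild-type or RT mutant) produced by co-transfection of HEK293T cells (calcium phosphate), supernatant harvested 48 h, 0.22 µm filtered, normalised by p24 ELISA to 0.2 ng p24/mL.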
In general terms: Reporter assays use an easily measured gene product as a stand-in for the process of interest.

The subject of series [10] is Human immunodeficiency virus 1. In words: Antiviral activity against HIV-1 NL4-3 harboring RT-K103N/V108I double mutant infected in HEK293T cells coexpressing vesicular stomatitis virus glycoprotein pretreated with cells for 15 mins followed by viral infection measured after 48 hrs by luciferase reporter gene assay. Particulars: hek-293t. In kind it is functional, cell-based. The essentials: as §2

Series [11] has as its system Human immunodeficiency virus 1. The experiment in a line: Antiviral activity against HIV-1 NL4-3 harboring RT-K103N/G190A double mutant infected in HEK293T cells coexpressing vesicular stomatitis virus glycoprotein pretreated with cells for 15 mins followed by viral infection measured after 48 hrs by luciferase reporter gene assay. Format: functional, cell-based. Particulars: hek-293t. The gist of the method:
as §2

Series [12] deals with Human immunodeficiency virus 1. In words: Antiviral activity against HIV-1 NL4-3 harboring RT-K103N/Y188L double mutant infected in HEK293T cells coexpressing vesicular stomatitis virus glycoprotein pretreated with cells for 15 mins followed by viral infection measured after 48 hrs by luciferase reporter gene assay. Conditions: hek-293t. In kind it is functional, cell-based. The gist of the method: as §2

In series [13] the test system is Human immunodeficiency virus 1. In words: Antiviral activity against HIV-1 NL4-3 harboring RT-K103N/P225H double mutant infected in HEK293T cells coexpressing vesicular stomatitis virus glycoprotein pretreated with cells for 15 mins followed by viral infection measured after 48 hrs by luciferase reporter gene assay. In kind it is functional, cell-based. Particulars: hek-293t. The essentials:
as §2

The subject of series [14] is Human immunodeficiency virus 1. The experiment in a line: Antiviral activity against HIV-1 NL4-3 harboring RT-Y188L mutant infected in HEK293T cells coexpressing vesicular stomatitis virus glycoprotein pretreated with cells for 15 mins followed by viral infection measured after 48 hrs by luciferase reporter gene assay. In kind it is functional, cell-based. Particulars: hek-293t. The essentials: as §2

In series [15] the test system is Human immunodeficiency virus 1. In words: Antiviral activity against HIV-1 NL4-3 harboring RT-L100I/K103N double mutant infected in HEK293T cells coexpressing vesicular stomatitis virus glycoprotein pretreated with cells for 15 mins followed by viral infection measured after 48 hrs by luciferase reporter gene assay. In kind it is functional, cell-based. Conditions: hek-293t. The essentials: as §2

In series [16] the test system is Human immunodeficiency virus 1. In words: Antiviral activity against HIV-1 NL4-3 harboring RT-Y181C mutant infected in HEK293T cells coexpressing vesicular stomatitis virus glycoprotein pretreated with cells for 15 mins followed by viral infection measured after 48 hrs by luciferase reporter gene assay. Particulars: hek-293t. In kind it is functional, cell-based. The gist of the method: as §2

For series [17], the system named is Human immunodeficiency virus 1. The experiment in a line: Antiviral activity against HIV-1 NL4-3 harboring RT-K103N mutant infected in HEK293T cells coexpressing vesicular stomatitis virus glycoprotein pretreated with cells for 15 mins followed by viral infection measured after 48 hrs by luciferase reporter gene assay. Conditions: hek-293t. In kind it is functional, cell-based. The essentials: as §2

Series [18] relates to Human immunodeficiency virus 1. In words: Antiviral activity against wild-type HIV-1 NL4-3 harboring vesicular stomatitis virus glycoprotein infected in HEK293T cells pretreated with cells for 15 mins followed by viral infection measured after 48 hrs by luciferase reporter gene assay. In kind it is functional, cell-based. Conditions: Human immunodeficiency virus 1, NL4-3, HEK-293T. The essentials:
as §2

For series [19], the system named is Human immunodeficiency virus 1. In words: Ratio of IC50 for HIV-1 NL4-3 harboring RT-K103N/Y181C double mutant infected in HEK293T cells co-expressing vesicular stomatitis virus glycoprotein to IC50 for wild-type HIV-1 NL4-3 infected in HEK293T cells co-expressing vesicular stomatitis virus glycoprotein. In kind it is functional, HEK-293T. The gist of the method:
as §1

The test system of series [20] is Human immunodeficiency virus 1. In words: Ratio of IC50 for HIV-1 NL4-3 harboring RT-K103N/Y188L double mutant infected in HEK293T cells co-expressing vesicular stomatitis virus glycoprotein to IC50 for wild-type HIV-1 NL4-3 infected in HEK293T cells co-expressing vesicular stomatitis virus glycoprotein. In kind it is functional, HEK-293T. The gist of the method:
as §1

Consider `COc1ccccc1Cc1sc(NCc2ccc3c(c2)CCO3)nc1-c1ccccc1`, for which, in series [1], the Activity entry is reported as “Non-Toxic”. Moreover, the “Ratio IC50” value is 21.3 in series [2]; 8.1 in series [3]; 69.2 in series [4]; above 223.7 in [5]; 73.8 in [6]; 8.8 in [7]. Besides, the “Ratio IC50” value in [8] is given as 12.2; in series [19], 132.8; in series [20], above 223.7. In addition, the IC50 in series [9] was 9.56 µM; in series [10] it was 1530 nM; in [11], 580 nM; in series [12], above 10 µM; in [13] it was 4.98 µM; in [14] it was above 10 µM. Moreover, the concentration for half-maximal inhibition (IC50) worked out at 5.31 µM in series [15], 512 nM in [16], 880 nM in [17] and 72 nM in [18].

Take `Clc1cccc(Cl)c1Cc1sc(NCc2ccc3c(c2)CCO3)nc1-c1ccccc1`: the Activity entry in series [1] is “Non-Toxic”. In addition, the “Ratio IC50” value was 48.5 in [2]; 9.1 in series [3]; above 161.8 in [4]; above 161.8 in series [5]; 81.7 in [6]; 6.3 in [7]. The “Ratio IC50” value in series [8] was 24.8; in series [19], above 161.8; in series [20] it was above 161.8. Moreover, the IC50 in series [9] was above 10 µM; in series [10], 3000 nM; in series [11], 560 nM; in [12], above 10 µM; in [13], above 10 µM; in series [14] it was above 10 µM. Also, the IC50 is 5.05 µM in [15], 390 nM in series [16], 1530 nM in series [17] and 61.8 to 62 nM in series [18].

Values taken from ChEMBL document CHEMBL3875141, “2,4,5-Trisubstituted thiazole derivatives as HIV-1 NNRTIs effective on both wild-type and mutant HIV-1 reverse transcriptase: Optimization of the substitution of positions 4 and 5” (Eur J Med Chem, 2016).
